Measurements taken from ChEMBL document CHEMBL2146380, “Uncoupling and antioxidant effects of ursolic acid in isolated rat heart mitochondria” (J Nat Prod, 2011).
In brackets after ≈: the same amount, converted by molar mass. Activity calls are given as the source filed them. No cut-off for these calls is given here.

Assays:
Type in all cases: functional
Rattus norvegicus [1] = species: Rattus norvegicus; test: Effect on mitochondrial respiratory chain in Wistar rat heart mitochondria assessed as ratio of respiratory rate in presence of ADP and cytochrome C to respiratory rate in presence of ADP using pyruvate and malate as substrate (reference value: 1.6+/-0.2)
Outline: (§1)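 Isolated male Wistar rat heart mitochondria at 0.5 mg protein/mL. O2 uptake was recorded by Clark electrode at 37 C in pH 7.1 imidazole/taurine/MES medium (3 mM KH2PO4, 0.1 μM free Ca2+). Substrates were 6 mM pyruvate + 6 mM malate, 12 mM succinate + 2 mM amytal, or 9 μM palmitoyl-L-carnitine + 0.24 mM malate. Sequence: State 2 (V0), then 1 mM ADP (State 3), then 32 μM cytochrome c. RCI = VADP/V0. Rates in nmol O/min/mg; n = 3–4.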

Rattus norvegicus [2] = species: Rattus norvegicus; test: Effect on mitochondrial respiratory chain in Wistar rat heart mitochondria assessed as increase in state 3 respiration rate using pyruvate and malate as substrate in presence ADP at 50 to 200 ng/mL; outline: as §1
Rattus norvegicus [3] = species: Rattus norvegicus; test: Effect on mitochondrial respiratory chain in Wistar rat heart mitochondria assessed as respiratory control index using palmitoyl-L-carnitine and malate as substrate (reference value: 5.2+/-0.4); outline: as §1
Rattus norvegicus [4] = species: Rattus norvegicus; test: Effect on basal respiration rate in Wistar rat heart mitochondrial respiratory chain using pyruvate and malate as substrate at 0.4 to 1.2 ng/mL; settings: Mitochondria
Outline: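 Clark-type electrode oxygen uptake at 37 C, pH 7.1 imidazole/taurine/MES medium with 3 mM KH2PO4, 0.1 μM free Ca2+. Substrates 6 mM pyruvate + 6 mM malate; compound at 0.4, 0.8, 1.2 ng/mL; State 2 (V0) rate registered, nmol O/min/mg protein.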

Rattus norvegicus [5] = species: Rattus norvegicus; test: Effect on mitochondrial respiratory chain in Wistar rat heart mitochondria assessed as complex-1 dependent state 2 respiratory rate per mg protein using pyruvate and malate as substrate at 5 ng/mL; outline: as §1
Rattus norvegicus [6] = species: Rattus norvegicus; test: Effect on mitochondrial respiratory chain in Wistar rat heart mitochondria assessed as respiratory control index using pyruvate and malate as substrate (reference value: 8.0+/-1.2); outline: as §1
Rattus norvegicus [7] = species: Rattus norvegicus; test: Effect on mitochondrial respiratory chain in Wistar rat heart mitochondria assessed as respiratory rate per mg protein using succinate and amytal sodium as substrate (reference value: 238+/-39 nmol/min); outline: as §1
Rattus norvegicus [8] = species: Rattus norvegicus; test: Effect on mitochondrial respiratory chain in rat heart mitochondria assessed as stimulation of state 2 respiration rate 4.9 ng/mL
Rattus norvegicus [9] = species: Rattus norvegicus; test: Effect on mitochondrial respiratory chain in Wistar rat heart mitochondria assessed as ratio of respiratory rate in presence of ADP and cytochrome c to respiratory rate in presence of ADP using succinate and amytal sodium as substrate (reference value: 1.8+/- 0.1); outline: as §1
Rattus norvegicus [10] = species: Rattus norvegicus; test: Effect on mitochondrial respiratory chain in Wistar rat heart mitochondria assessed as ratio of respiratory rate in presence of ADP and cytochrome c to respiratory rate in presence of ADP using palmitoyl-L-carnitine and malate as substrate (reference value: 1.3+/-0.1); outline: as §1
Rattus norvegicus [11] = species: Rattus norvegicus; test: Effect on mitochondrial respiratory chain in Wistar rat heart mitochondria assessed as state 2 respiratory rate per mg protein using succinate and amytal sodium as substrate at 5 ng/mL; outline: as §1
Rattus norvegicus [12] = species: Rattus norvegicus; test: Effect on mitochondrial respiratory chain in Wistar rat heart mitochondria assessed as increase in state 2 respiratory rate using palmitoyl-L-carnitine and malate as substrate at 1.6 ng/mL; outline: as §1
Rattus norvegicus [13] = species: Rattus norvegicus; test: Effect on mitochondrial respiratory chain in rat heart mitochondria assessed as stimulation of state 2 respiration rate 293 ng/mL
Rattus norvegicus [14] = species: Rattus norvegicus; test: Antioxidant activity in Wistar rat heart mitochondria assessed as reduction in H2O2 production at 1.6 ng/mL by Amplex red based fluorimetric analysis; set-up: scale not given: the % may be the effect or the level left
Outline: (§2)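 Male Wistar rat heart mitochondria (0.25 mg/mL) incubated 7 min at 37 C in respiration medium with 6 mM each pyruvate and malate plus 16 ng/mL antimycin A. CCCP (1 μM) was the uncoupler reference. Then 5 μM Amplex Red and 2 U/mL horseradish peroxidase were added; fluorescence at ex 544/em 590 nm, calibrated with known H2O2; n = 3.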

Rattus norvegicus [15] = species: Rattus norvegicus; test: Antioxidant activity in Wistar rat heart mitochondria assessed as reduction in H2O2 production at 5 ng/mL by Amplex red based fluorimetric analysis; set-up: scale not given: the % may be the effect or the level left; outline: as §2
Rattus norvegicus [16] = species: Rattus norvegicus; test: Effect on mitochondrial respiratory chain in Wistar rat heart mitochondria assessed as increase in state 2 respiratory rate per mg protein using succinate and amytal sodium as substrate at 5 ng/mL; outline: as §1
Rattus norvegicus [17] = species: Rattus norvegicus; test: Effect on mitochondrial respiratory chain in Wistar rat heart mitochondria assessed as increase in state 2 respiratory rate using palmitoyl-L-carnitine and malate as substrate at 5 ng/mL; outline: as §1
Rattus norvegicus [18] = species: Rattus norvegicus; test: Effect on mitochondrial respiratory chain in Wistar rat heart mitochondria assessed as respiratory control index using succinate and amytal sodium as substrate (reference value: 2.5+/- 0.1); outline: as §1
Rattus norvegicus [19] = species: Rattus norvegicus; test: Effect on mitochondrial respiratory chain in Wistar rat heart mitochondria assessed as increase in complex-1 dependent state 2 respiratory rate per mg protein using pyruvate and malate as substrate at 5 ng/mL; outline: as §1
Rattus norvegicus [20] = species: Rattus norvegicus; test: Effect on mitochondrial respiratory chain in Wistar rat heart mitochondria assessed as state 2 respiratory rate using palmitoyl-L-carnitine and malate as substrate at 5 ng/mL; outline: as §1
Rattus norvegicus [21] = species: Rattus norvegicus; test: Effect on mitochondrial respiratory chain in rat heart mitochondria assessed as stimulation of state 2 respiration rate 7 ng/mL
Rattus norvegicus [22] = species: Rattus norvegicus; test: Effect on mitochondrial respiratory chain in Wistar rat heart mitochondria assessed as complex-1 dependent state 2 respiratory rate per mg protein using pyruvate and malate as substrate at 1.6 ng/mL; outline: as §1
Rattus norvegicus [23] = species: Rattus norvegicus; test: Effect on mitochondrial respiratory chain in Wistar rat heart mitochondria assessed as state 2 respiratory rate using palmitoyl-L-carnitine and malate as substrate at 1.6 ng/mL; outline: as §1
Rattus norvegicus [24] = species: Rattus norvegicus; test: Effect on mitochondrial respiratory chain in Wistar rat heart mitochondria assessed as increase in state 2 respiratory rate per mg protein using succinate and amytal sodium as substrate at 1.6 ng/mL; outline: as §1
Rattus norvegicus [25] = species: Rattus norvegicus; test: Effect on mitochondrial respiratory chain in Wistar rat heart mitochondria assessed as state 2 respiratory rate per mg protein using succinate and amytal sodium as substrate at 1.6 ng/mL; outline: as §1
Rattus norvegicus [26] = species: Rattus norvegicus; test: Effect on mitochondrial respiratory chain in Wistar rat heart mitochondria assessed as respiratory rate per mg protein using pyruvate and malate as substrate in presence of ADP (reference value: 389+/-40 nmol/min); outline: as §1
Rattus norvegicus [27] = species: Rattus norvegicus; test: Effect on mitochondrial respiratory chain in rat heart mitochondria assessed as stimulation of state 2 respiration rate 26 ng/mL
Rattus norvegicus [28] = species: Rattus norvegicus; test: Effect on mitochondrial respiratory chain in Wistar rat heart mitochondria assessed as increase in complex-1 dependent state 2 respiratory rate per mg protein using pyruvate and malate as substrate at 1.6 ng/mL; outline: as §1
Rattus norvegicus [29] = species: Rattus norvegicus; test: Effect on mitochondrial respiratory chain in Wistar rat heart mitochondria assessed as decrease in respiratory control index at 50 to 200 ng/mL; set-up: scale not given: the % may be the effect or the level left; outline: as §1
Rattus norvegicus [30] = species: Rattus norvegicus; test: Effect on mitochondrial respiratory chain in Wistar rat heart mitochondria assessed as state 3 respiratory rate using succinate and amytal sodium as substrate at 5 ng/mL; outline: as §1
Rattus norvegicus [31] = species: Rattus norvegicus; test: Effect on mitochondrial respiratory chain in rat heart mitochondria assessed as stimulation of state 2 respiration rate 449 ng/mL
Rattus norvegicus [32] = species: Rattus norvegicus; test: Effect on mitochondrial respiratory chain in rat heart mitochondria assessed as stimulation of state 2 respiration rate 12.6 ng/mL
Rattus norvegicus [33] = species: Rattus norvegicus; test: Effect on mitochondrial respiratory chain in Wistar rat heart mitochondria assessed as respiratory rate per mg protein using succinate and amytal sodium as substrate in presence of ADP (reference value: 606+/-108 nmol/min); outline: as §1
Rattus norvegicus [34] = species: Rattus norvegicus; test: Effect on mitochondrial respiratory chain in Wistar rat heart mitochondria assessed as increase in state 2 respiration rate using pyruvate and malate as substrate at 50 to 200 ng/mL; outline: as §1
Rattus norvegicus [35] = species: Rattus norvegicus; test: Effect on mitochondrial respiratory chain in Wistar rat heart mitochondria assessed as state 3 respiratory rate using pyruvate and malate as substrate at 5 ng/mL; outline: as §1
[36] = (§3) Effect on mitochondrial respiratory chain in Wistar rat heart mitochondria assessed as increase in state 2 respiratory rate using pyruvate and malate as substrate; outline: as §1
Rattus norvegicus [37] = species: Rattus norvegicus; test: as §3; outline: as §1
Rattus norvegicus [38] = species: Rattus norvegicus; test: Effect on mitochondrial respiratory chain in Wistar rat heart mitochondria assessed as respiratory rate per mg protein using palmitoyl-L-carnitine and malate as substrate (reference value: 85+/-4 nmol/min); outline: as §1
Rattus norvegicus [39] = species: Rattus norvegicus; test: Effect on mitochondrial respiratory chain in Wistar rat heart mitochondria assessed as state 3 respiratory rate using palmitoyl-L-carnitine and malate as substrate at 5 ng/mL; outline: as §1
Rattus norvegicus [40] = species: Rattus norvegicus; test: Effect on mitochondrial respiratory chain in Wistar rat heart mitochondria assessed as respiratory rate per mg protein using palmitoyl-L-carnitine and malate as substrate in presence of ADP (reference value: 436+/-54 nmol/min); outline: as §1
Rattus norvegicus [41] = species: Rattus norvegicus; test: Effect on mitochondrial respiratory chain in Wistar rat heart mitochondria assessed as respiratory rate per mg protein using pyruvate and malate as substrate (reference value: 52 +/- 7 nmol/min); outline: as §1

Question: Which Ratio (Rattus norvegicus [1]) does the source give for C[C@H]1[C@H](C)CC[C@]2(C(=O)O)CC[C@]3(C)C(=CC[C@@H]4[C@@]5(C)CC[C@H](O)C(C)(C)[C@@H]5CC[C@]43C)[C@H]12 [URSOLIC ACID] here?
Answer: Its Ratio is 1.5.

Question: What about the Activity (Rattus norvegicus [2]) of the same compound?
Answer: Its Activity is “inactive”.

Question: And the Ratio (Rattus norvegicus [3])?
Answer: The Ratio was 4.4.

Question: What about the Activity (Rattus norvegicus [4]) of the same compound?
Answer: The Activity was “inactive”.

Question: What about the Activity (Rattus norvegicus [5]) of the same compound?
Answer: The Activity was 78 nmol/min.

Question: What about the Ratio (Rattus norvegicus [6]) of the same compound?
Answer: The Ratio was 4.8.

Question: What about the Activity (Rattus norvegicus [7]) of the same compound?
Answer: The Activity was 238 nmol/min.

Question: And the Activity (Rattus norvegicus [8])?
Answer: The Activity was 11%.

Question: What about the Ratio (Rattus norvegicus [9]) of the same compound?
Answer: Its Ratio is 1.5.

Question: What about the Ratio (Rattus norvegicus [10]) of the same compound?
Answer: The Ratio was 1.2.

Question: What about the Activity (Rattus norvegicus [11]) of the same compound?
Answer: Its Activity is 299 nmol/min.

Question: What about the Activity (Rattus norvegicus [12]) of the same compound?
Answer: The Activity was 10%.

Question: What about the Activity (Rattus norvegicus [13]) of the same compound?
Answer: Its Activity is 11%.

Question: What about the Activity (Rattus norvegicus [14]) of the same compound?
Answer: The Activity was 49.5%.

Question: And the Activity (Rattus norvegicus [15])?
Answer: The Activity was 55.6%.

Question: And the Activity (Rattus norvegicus [16])?
Answer: Its Activity is 26%.

Question: And the Activity (Rattus norvegicus [17])?
Answer: The Activity was 10%.

Question: What about the Ratio (Rattus norvegicus [18]) of the same compound?
Answer: Its Ratio is 2.

Question: And the Activity (Rattus norvegicus [19])?
Answer: The Activity was 28%.

Question: What about the Activity (Rattus norvegicus [20]) of the same compound?
Answer: Its Activity is 92 nmol/min.

Question: And the Activity (Rattus norvegicus [21])?
Answer: Its Activity is 11%.

Question: And the Activity (Rattus norvegicus [22])?
Answer: The Activity was 70 nmol/min.

Question: And the Activity (Rattus norvegicus [23])?
Answer: The Activity was 90 nmol/min.

Question: And the Activity (Rattus norvegicus [24])?
Answer: Its Activity is 17%.

Question: And the Activity (Rattus norvegicus [25])?
Answer: Its Activity is 279 nmol/min.

Question: And the Activity (Rattus norvegicus [26])?
Answer: Its Activity is 374 nmol/min.

Question: And the Activity (Rattus norvegicus [27])?
Answer: Its Activity is 70%.

Question: What about the Activity (Rattus norvegicus [28]) of the same compound?
Answer: The Activity was 15%.

Question: And the Activity (Rattus norvegicus [29])?
Answer: Its Activity is 45%.

Question: And the Activity (Rattus norvegicus [30])?
Answer: The Activity was “inactive”.

Question: And the Activity (Rattus norvegicus [31])?
Answer: Its Activity is 11%.

Question: And the Activity (Rattus norvegicus [32])?
Answer: Its Activity is 11%.

Question: What about the Activity (Rattus norvegicus [33]) of the same compound?
Answer: The Activity was 599 nmol/min.

Question: What about the Activity (Rattus norvegicus [34]) of the same compound?
Answer: The Activity was 40%.

Question: What about the Activity (Rattus norvegicus [35]) of the same compound?
Answer: The Activity was “inactive”.

Question: What about the EC50 [36] of the same compound?
Answer: The EC50 was 4.1 ng/mL (≈ 8.98 nM).

Question: And the Activity (Rattus norvegicus [37])?
Answer: The Activity was “Dose-dependent effect”.

Question: And the Activity (Rattus norvegicus [38])?
Answer: The Activity was 82 nmol/min.

Question: And the Activity (Rattus norvegicus [39])?
Answer: Its Activity is “inactive”.

Question: What about the Activity (Rattus norvegicus [40]) of the same compound?
Answer: The Activity was 403 nmol/min.

Question: And the Activity (Rattus norvegicus [41])?
Answer: The Activity was 61 nmol/min.
